Data on 8 compounds can be found in ChEMBL document CHEMBL3526153, “Metabolism of gambogic acid in rats: a rare intestinal metabolic pathway responsible for its final disposition” (Drug Metab Dispos, 2011).

The nature of data set [1]: Retention time of the compound in Sprague-Dawley rat bile treated with gambogic acid at 4 mg/kg, iv measured over 24 hrs by LC-DAD-MS/MS analysis. The data set is classed as ADME, organism-based. Details: dose 4 mg/kg, route intravenous. As to conditions: in vivo. A digest of the protocol: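 SD rats, n=4, bile-duct cannulated under chloral hydrate and allowed 1 h recovery. GA 4 mg/kg i.v.; bile collected on ice, pooled 0–24 h. C18 LC-DAD-MS/MS at 0.25 mL/min with acetonitrile gradient (38% to 80%) in 10 mM ammonium acetate, 40 °C, negative ESI.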

The nature of data set [2]: Drug level in Sprague-Dawley rat gut treated with gambogic acid at 4 mg/kg, iv. The data set is classed as ADME, organism-based. Details: dose 4 mg/kg, route intravenous. As to conditions: in vivo.
The nature of data set [3]: Retention time of the compound in Sprague-Dawley rat feces treated with gambogic acid at 4 mg/kg, iv measured over 24 hrs by LC-DAD-MS/MS analysis. Details: dose 4 mg/kg, route intravenous. Particulars: in vivo. The data set is classed as ADME, organism-based. A digest of the protocol:
(§1)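 SD rats (250 ± 20 g), n=4, given GA 4 mg/kg i.v. via tail vein in 2 mL; feces pooled 0–24 h and stored at −20 °C. Feces (0.6 g) homogenized in 50% acetonitrile, sonicated, centrifuged, filtered, then ethyl acetate extraction. Analysed by C18 LC-DAD-MS/MS (gradient 38–80% acetonitrile, 10 mM ammonium acetate, 40 °C), negative ESI.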

Data set [4] is described as follows: Drug level in intestine (unknown origin) treated with gambogic acid. The data set is classed as ADME, tissue-based. A digest of the protocol: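 Intestinal contents from undosed rats homogenized in 5 mL water. 100 μL of 1.0 mg/mL GA solution added, incubated about 24 h at 37 °C, duplicate. 1.0 mL extracted with ethyl acetate. LC-MS/MS with negative ESI, SIM at m/z 709.3 plus full and product-ion scans, acetonitrile gradient 50–90%.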

A short description of data set [5]: Drug level in rat liver microsomes assessed as CYP450-mediated compound formation treated with gambogic acid at 50 uM preincubated for 10 mins followed by NADPH addition measured after 1 hr by LC-DAD-MS/MS analysis. The data set is classed as ADME. In short, it runs like this:
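GA 50 µM with rat liver microsomes 1.0 mg/mL in 0.1 M PBS pH 7.4, pre-incubated 10 min at 37 °C. Started with NADPH (6.0 mM final) and run 1 h at 37 °C. Controls lacked NADPH or microsomes; duplicate. Stopped with ice-cold acetonitrile, centrifuged, supernatant dried and reconstituted. Isocratic LC (65% acetonitrile), negative-ion ESI MS/MS.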

Data set [6] is described as follows: Drug level in Sprague-Dawley rat feces treated with gambogic acid at 4 mg/kg, iv measured over 24 hrs by LC-DAD-MS/MS analysis. The class given is ADME, organism-based. Also on record: dose 4 mg/kg, route intravenous. Particulars: in vivo. In short, it runs like this:
as §1

The next data set has as its system Plasma. Kind of data set: Drug level in Sprague-Dawley rat plasma treated with gambogic acid at 4 mg/kg, iv measured over 4 hrs by LC-DAD-MS/MS analysis. Particulars: in vivo. Details: dose 4 mg/kg, route intravenous. The class given is ADME, organism-based. In short, it runs like this:
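Six SD rats given GA 4 mg/kg i.v. via tail vein. Tail blood taken into heparin at 0.033–4 h; plasma separated at 3000 × g, 4 °C, and pooled 0–4 h. 1 mL extracted with 4 mL ethyl acetate, dried, reconstituted. Isocratic 68% acetonitrile, LC-MS/MS in negative ESI.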

A short description of data set [7]: Drug level in PBS buffer treated with gambogic acid at 50 uM preincubated for 10 mins followed by NADPH addition measured after 1 hr by LC-DAD-MS/MS analysis in absence of liver microsomes. The data set is classed as physicochemical. A digest of the protocol:
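Control incubation with no microsomes: GA 50 μM (added in 5.0 μL acetonitrile) in 0.1 M PBS pH 7.4, 1.0 mL, preincubated 10 min at 37 °C with shaking. NADPH added to 6.0 mM final, then 1 h at 37 °C, duplicate. Stopped with ice-cold acetonitrile, centrifuged, supernatant dried under N2, reconstituted in mobile phase. LC-MS/MS with negative ESI, isocratic 65% acetonitrile.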

The next data set concerns Liver microsome. In words: Drug level in rat liver microsomes treated with gambogic acid at 50 uM preincubated for 10 mins followed by UDPGA addition measured after 2 hrs by LC-MS/MS analysis. The data set is classed as ADME. In short, it runs like this: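 Rat liver microsomes 1.0 mg/mL pretreated with alamethicin 50 μg/mg protein. GA 50 μM, saccharic acid-1,4-lactone 6 mM, in 0.05 M Tris-HCl pH 7.4. Preincubated 10 min at 37 °C, started with UDPGA (6.0 mM final), run 2 h at 37 °C, duplicate. Quenched with ice-cold acetonitrile. LC-MS/MS in negative ESI with acetonitrile gradient 50–95%.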

`CC(C)=CCC[C@]1(C)C=Cc2c(O)c3c(c(CC=C(C)C)c2O1)O[C@]12C(C3=O)C(O[C@@H]3O[C@H](CO)[C@@H](O)[C@H](O)[C@H]3O)[C@@H]3C[C@H]1C(C)(C)O[C@@]2(C/C=C(/C)C(=O)O)C3=O` (stereo not given in full) yielded a Retention_time in data set [1] of 38.7 min.
Turning to `CC(C)=CCC[C@]1(C)C=Cc2c(O)c3c(c(CC=C(C)C)c2O1)O[C@]12C(C3=O)[C@H](S(=O)(=O)O)[C@@H]3C[C@H]1C(C)(C)O[C@@]2(C/C=C(/C)C(=O)O)C3=O` (stereo not given in full), the Drug metabolism result in data set [2] and in data set [4] was “metabolite_detected” in each case. Also, the Retention_time in [3] was found to be 16.9 min.
With `CC(C)=CCC[C@]1(C)C=Cc2c(O)c3c(c(CC=C(C)C)c2O1)O[C@]12[C@H]4C[C@H](C(=O)[C@]1(C/C=C(/C)C(=O)O[C@@H]1O[C@H](CO)[C@@H](O)[C@H](O)[C@H]1O)OC4(C)C)C1OC12C3=O` (stereo not given in full), the Retention_time in data set [1] stood at 39 min.
In the case of `CC(C)=CCC[C@]1(C)C=Cc2c(O)c3c(c(CC=C(C)C)c2O1)O[C@]12C(C3=O)C(O)[C@@H]3C[C@H]1C(C)(C)O[C@@]2(C/C=C(/C)C(=O)O)C3=O` (stereo not given in full), in [1], the Retention_time was found to be 39.5 min. Moreover, the Drug metabolism entry (in data set [5]; in data set [6]; with Plasma; in data set [7]) was “metabolite_detected” in each case.
For the compound `CC(C)=CCC[C@]1(C)C=Cc2c(O)c3c(c(CC=C(C)C)c2O1)O[C@]12C(C3=O)[C@@H](S(=O)(=O)O)[C@@H]3C[C@H]1C(C)(C)O[C@@]2(C/C=C(/C)C(=O)O)C3=O` (stereo not given in full), the Drug metabolism entry in [2] and in data set [4] was “metabolite_detected” in each case. In addition, the Retention_time in data set [3] was 19.4 min.
Consider `CC(C)=CCC[C@]1(C)C=Cc2c(O)c3c(c(CC=C(C)C)c2O1)O[C@]12C(=C[C@@H]4C[C@H]1C(C)(C)O[C@@]2(C/C=C(/C)C(=O)O[C@@H]1O[C@H](C(=O)O)[C@@H](O)[C@H](O)[C@H]1O)C4=O)C3=O`, for which the Retention_time in data set [1] stood at 23.6 min. In addition, the Drug metabolism entry (in [6]; in the data set with Liver microsome) was “metabolite_detected” each time.
In turn, `CC(C)=CCC[C@]1(C)C=Cc2c(O)c3c(c(CC=C(C)C)c2O1)O[C@]12C(=C[C@@H]4C[C@H]1C(C)(C)O[C@@]2(C/C=C(/C)C(=O)O[C@@H]1O[C@H](CO)[C@@H](O)[C@H](O)[C@H]1O)C4=O)C3=O` showed a Retention_time in data set [1] of 40.3 min.
`CC(C)=CCC[C@]1(C)C=Cc2c(O)c3c(c(CC=C(C)C)c2O1)O[C@]12[C@H]4C[C@H](C(=O)[C@]1(C/C=C(/C)C(=O)O)OC4(C)C)C1OC12C3=O` (stereo not given in full) had a Retention_time in data set [1] of 43.8 min. The Drug metabolism entry in [5] and in data set [6] was “metabolite_detected” each time.
